Test results from ChEMBL document CHEMBL4316612, “Synthesis of novel dihydrotriazine derivatives bearing 1,3-diaryl pyrazole moieties as potential antibacterial agents” (Bioorg Med Chem Lett, 2019).
In brackets after ≈: the same amount, converted by molar mass.

Tests used:
Type in all cases: functional
Staphylococcus aureus [1] = assay: Antibacterial activity against Staphylococcus aureus RN4220 after 24 hrs by microtiter ELISA; conditions: RN4220, 24 h
How it was run: (§1)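 Broth microdilution MIC. Bacteria grown to mid-log phase in Mueller-Hinton broth, diluted 1000-fold, and inoculated at 10^5 CFU/mL. Compounds in DMSO (final ≤0.05%) were given as two-fold serial dilutions, final 64-0.25 µg/mL. Plates were incubated 24 h at 37 °C and growth read at 650 nm. MIC is the lowest concentration giving complete growth inhibition. Three independent experiments; oxacillin and norfloxacin served as positive controls.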

Staphylococcus aureus [2] = assay: Antibacterial activity against quinolone-resistant Staphylococcus aureus CCARM 3505 after 24 hrs by microtiter ELISA; conditions: CCARM 3505, 24 h; how it was run: as §1
Escherichia coli = assay: Antibacterial activity against Escherichia coli KCTC 1924 after 24 hrs by microtiter ELISA; conditions: KCTC 1924, 24 h
How it was run: (§2)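 Two-fold serial broth dilution in Mueller-Hinton broth, final 64-0.25 µg/mL; compounds in DMSO (final ≤0.05%). Mid-log cultures diluted 1000-fold, inoculum 10^5 CFU/mL; oxacillin and norfloxacin as positive controls. After 24 h at 37 °C, growth read at 650 nm on a microtiter ELISA reader; MIC = lowest level giving complete growth inhibition. Run three times.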

Staphylococcus aureus [3] = assay: Antibacterial activity against methicillin-resistant Staphylococcus aureus CCARM 3506 after 24 hrs by microtiter ELISA; conditions: CCARM 3506, 24 h; how it was run: as §1
Candida albicans = assay: Antifungal activity against Candida albicans 7535 after 24 hrs by microtiter ELISA; conditions: Candida albicans, 7535, 24 h; how it was run: as §2
Staphylococcus aureus [4] = assay: Antibacterial activity against methicillin-resistant Staphylococcus aureus CCARM 3167 after 24 hrs by microtiter ELISA; conditions: CCARM 3167, 24 h; how it was run: as §1
Streptococcus mutans = assay: Antibacterial activity against Streptococcus mutans 3289 after 24 hrs by microtiter ELISA; conditions: Streptococcus mutans, 3289, 24 h; how it was run: as §2
Staphylococcus aureus [5] = assay: Antibacterial activity against quinolone-resistant Staphylococcus aureus CCARM 3519 after 24 hrs by microtiter ELISA; conditions: CCARM 3519, 24 h; how it was run: as §1

| SMILES | MIC (Staphylococcus aureus [1]) | MIC (Staphylococcus aureus [2]) | MIC (Escherichia coli) | MIC (Staphylococcus aureus [3]) | MIC (Candida albicans) | MIC (Staphylococcus aureus [4]) | MIC (Streptococcus mutans) | MIC (Staphylococcus aureus [5]) |
| --- | --- | --- | --- | --- | --- | --- | --- | --- |
| CN(C)C1=NC(c2cn(-c3ccc([N+](=O)[O-])cc3[N+](=O)[O-])nc2-c2ccccc2F)N=C(N)N1 (stereo not drawn) | 64 µg/mL (≈ 137 µM) | 64 µg/mL (≈ 137 µM) | 32 µg/mL (≈ 68.5 µM) | 32 µg/mL (≈ 68.5 µM) | 32 µg/mL (≈ 68.5 µM) | 64 µg/mL (≈ 137 µM) | 64 µg/mL (≈ 137 µM) | 64 µg/mL (≈ 137 µM) |
| COc1c(N2C[C@@H]3CCCN[C@@H]3C2)c(F)cc2c(=O)c(C(=O)O)cn(C3CC3)c12 [MOXIFLOXACIN] | 0.25 µg/mL (≈ 0.623 µM) | – | – | – | – | – | 0.25 µg/mL (≈ 0.623 µM) | 4 µg/mL (≈ 9.96 µM) |
| COc1c(N2CCNC(C)C2)c(F)cc2c(=O)c(C(=O)O)cn(C3CC3)c12 (stereo not drawn) [GATIFLOXACIN] | 0.25 µg/mL (≈ 0.666 µM) | 8 µg/mL (≈ 21.3 µM) | 2 µg/mL (≈ 5.33 µM) | 2 µg/mL (≈ 5.33 µM) | – | 2 µg/mL (≈ 5.33 µM) | 0.25 µg/mL (≈ 0.666 µM) | 4 µg/mL (≈ 10.7 µM) |
| NC1=NC(c2cn(-c3ccc([N+](=O)[O-])cc3[N+](=O)[O-])nc2-c2ccccc2Cl)N=C(N2CCOCC2)N1 (stereo not drawn) | 32 µg/mL (≈ 60.8 µM) | 32 µg/mL (≈ 60.8 µM) | 64 µg/mL (≈ 122 µM) | 32 µg/mL (≈ 60.8 µM) | 64 µg/mL (≈ 122 µM) | 32 µg/mL (≈ 60.8 µM) | 64 µg/mL (≈ 122 µM) | 64 µg/mL (≈ 122 µM) |
| COc1cccc(-c2nn(-c3ccc([N+](=O)[O-])cc3[N+](=O)[O-])cc2C2N=C(N)NC(N(C)C)=N2)c1 (stereo not drawn) | 32 µg/mL (≈ 66.7 µM) | 64 µg/mL (≈ 133 µM) | 32 µg/mL (≈ 66.7 µM) | 32 µg/mL (≈ 66.7 µM) | 32 µg/mL (≈ 66.7 µM) | 32 µg/mL (≈ 66.7 µM) | 64 µg/mL (≈ 133 µM) | 64 µg/mL (≈ 133 µM) |
| NC1=NC(c2cn(-c3ccccc3)nc2-c2ccc(Br)cc2)N=C(N2CCOCC2)N1 (stereo not drawn) | 8 µg/mL (≈ 16.7 µM) | 16 µg/mL (≈ 33.3 µM) | 16 µg/mL (≈ 33.3 µM) | 4 µg/mL (≈ 8.33 µM) | 16 µg/mL (≈ 33.3 µM) | 8 µg/mL (≈ 16.7 µM) | 32 µg/mL (≈ 66.6 µM) | 8 µg/mL (≈ 16.7 µM) |
| CN(C)C1=NC(c2cn(-c3ccccc3)nc2-c2cccc(Cl)c2)N=C(N)N1 (stereo not drawn) | 4 µg/mL (≈ 10.2 µM) | 32 µg/mL (≈ 81.2 µM) | 8 µg/mL (≈ 20.3 µM) | 16 µg/mL (≈ 40.6 µM) | 8 µg/mL (≈ 20.3 µM) | 16 µg/mL (≈ 40.6 µM) | 16 µg/mL (≈ 40.6 µM) | 32 µg/mL (≈ 81.2 µM) |
| CN(C)C1=NC(c2cn(-c3ccc([N+](=O)[O-])cc3[N+](=O)[O-])nc2-c2ccccc2Br)N=C(N)N1 (stereo not drawn) | 32 µg/mL (≈ 60.6 µM) | 32 µg/mL (≈ 60.6 µM) | 32 µg/mL (≈ 60.6 µM) | 32 µg/mL (≈ 60.6 µM) | 64 µg/mL (≈ 121 µM) | 32 µg/mL (≈ 60.6 µM) | 32 µg/mL (≈ 60.6 µM) | 64 µg/mL (≈ 121 µM) |
| NC1=NC(c2cn(-c3ccccc3)nc2-c2ccc(Cl)cc2)N=C(N2CCOCC2)N1 (stereo not drawn) | 16 µg/mL (≈ 36.7 µM) | 16 µg/mL (≈ 36.7 µM) | 16 µg/mL (≈ 36.7 µM) | 16 µg/mL (≈ 36.7 µM) | 16 µg/mL (≈ 36.7 µM) | 16 µg/mL (≈ 36.7 µM) | 32 µg/mL (≈ 73.4 µM) | 16 µg/mL (≈ 36.7 µM) |
| CN(C)C1=NC(c2cn(-c3ccccc3)nc2-c2ccc(Br)cc2)N=C(N)N1 (stereo not drawn) | 8 µg/mL (≈ 18.3 µM) | 16 µg/mL (≈ 36.5 µM) | 8 µg/mL (≈ 18.3 µM) | 4 µg/mL (≈ 9.13 µM) | 8 µg/mL (≈ 18.3 µM) | 4 µg/mL (≈ 9.13 µM) | 16 µg/mL (≈ 36.5 µM) | 16 µg/mL (≈ 36.5 µM) |
| Cc1ccc(-c2nn(-c3ccc([N+](=O)[O-])cc3[N+](=O)[O-])cc2C2N=C(N)NC(N(C)C)=N2)cc1 (stereo not drawn) | 16 µg/mL (≈ 34.5 µM) | 8 µg/mL (≈ 17.3 µM) | 16 µg/mL (≈ 34.5 µM) | 8 µg/mL (≈ 17.3 µM) | 64 µg/mL (≈ 138 µM) | 8 µg/mL (≈ 17.3 µM) | 16 µg/mL (≈ 34.5 µM) | 16 µg/mL (≈ 34.5 µM) |
| CN(C)C1=NC(c2cn(-c3ccc([N+](=O)[O-])cc3[N+](=O)[O-])nc2-c2ccccc2Cl)N=C(N)N1 (stereo not drawn) | 32 µg/mL (≈ 66.1 µM) | 32 µg/mL (≈ 66.1 µM) | 32 µg/mL (≈ 66.1 µM) | 64 µg/mL (≈ 132 µM) | 64 µg/mL (≈ 132 µM) | 32 µg/mL (≈ 66.1 µM) | 64 µg/mL (≈ 132 µM) | 64 µg/mL (≈ 132 µM) |
| NC1=NC(c2cn(-c3ccccc3)nc2-c2cccc(Cl)c2)N=C(N2CCOCC2)N1 (stereo not drawn) | 16 µg/mL (≈ 36.7 µM) | 16 µg/mL (≈ 36.7 µM) | 16 µg/mL (≈ 36.7 µM) | 16 µg/mL (≈ 36.7 µM) | 16 µg/mL (≈ 36.7 µM) | 16 µg/mL (≈ 36.7 µM) | 32 µg/mL (≈ 73.4 µM) | 16 µg/mL (≈ 36.7 µM) |
| Cc1onc(-c2ccccc2)c1C(=O)N[C@@H]1C(=O)N2[C@@H]1SC(C)(C)[C@@H]2C(=O)O [OXACILLIN] | – | 1 µg/mL (≈ 2.49 µM) | – | > 64 µg/mL | – | > 64 µg/mL | – | 1 µg/mL (≈ 2.49 µM) |
| CN(C)C1=NC(c2cn(-c3ccc([N+](=O)[O-])cc3[N+](=O)[O-])nc2-c2ccccc2[N+](=O)[O-])N=C(N)N1 (stereo not drawn) | > 64 µg/mL | > 64 µg/mL | > 64 µg/mL | > 64 µg/mL | > 64 µg/mL | > 64 µg/mL | > 64 µg/mL | > 64 µg/mL |
| CN(C)C1=NC(c2cn(-c3ccccc3)nc2-c2ccccc2)N=C(N)N1 (stereo not drawn) | 32 µg/mL (≈ 89 µM) | 32 µg/mL (≈ 89 µM) | 64 µg/mL (≈ 178 µM) | 32 µg/mL (≈ 89 µM) | > 64 µg/mL | 32 µg/mL (≈ 89 µM) | > 64 µg/mL | 64 µg/mL (≈ 178 µM) |
